{
  "source": "ChEMBL document CHEMBL3112586",
  "about": "“Synthesis of neolignans as microtubule stabilisers” (Bioorg Med Chem, 2014)",
  "key": {"[1]": {"tested_on": "MCF7", "assay": "Cytotoxicity against human MCF7 cells after 24 hrs by MTT assay", "assay_type": "functional, cell-based", "details": "MCF7, 24 h", "in_short": "(§1)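 Cells in DMEM, 10% FBS, 37 °C, 5% CO2, plated and incubated 24 h; compounds diluted in phenol-red-free DMEM with 0.5% FBS, vehicle control; after exposure, MTT (5 mg/mL stock) added 3 h, formazan dissolved in DMSO, absorbance 570 nm; IC50 derived; podophyllotoxin and tamoxifen positive controls.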"}, "[2]": {"tested_on": "MDA-MB-231", "assay": "Cytotoxicity against human MDA-MB-231 cells after 24 hrs by MTT assay", "assay_type": "functional, cell-based", "details": "MDA-MB-231, 24 h", "in_short": "as §1"}, "[3]": {"molecular_target": "T1, Tubulin (Homo sapiens) (UniProt P68371+Q9H4B7+P0DPH7+P68366+Q13509+Q71U36+P04350+Q3ZCM7+P07437+P68363+Q9BQE3+Q6PEY2+Q13885+Q9BVA1+Q9BUF5)", "assay": "Induction of tubulin polymerization (unknown origin) at 10 to 40 uM measured every min for 1 hr in presence of PDT", "assay_type": "protein-complex assay", "in_short": "(§2)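 Tubulin 3 mg/mL in 80 mM PIPES pH 6.9, 2 mM MgCl2, 0.5 mM EGTA, 1 mM GTP, 15% glycerol at 37 °C with test compounds at varied concentrations; turbidity at 340 nm read every min for 1 h; podophyllotoxin inhibitor and paclitaxel stabiliser references, DMSO negative control.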"}, "[4]": {"tested_on": "MCF7", "assay": "Cytotoxicity against human MCF7 cells after 48 hrs by MTT assay", "assay_type": "functional, cell-based", "details": "MCF7, 48 h", "in_short": "as §1"}, "[5]": {"tested_on": "MCF7", "assay": "Cytotoxicity against human MCF7 cells after 48 to 72 hrs by MTT assay", "assay_type": "functional, cell-based", "in_short": "as §1"}, "[6]": {"tested_on": "MDA-MB-231", "assay": "Cytotoxicity against human MDA-MB-231 cells after 72 hrs by MTT assay", "assay_type": "functional, cell-based", "details": "MDA-MB-231, 72 h", "in_short": "as §1"}, "[7]": {"tested_on": "MCF7", "assay": "Cytotoxicity against human MCF7 cells after 72 hrs by MTT assay", "assay_type": "functional, cell-based", "details": "MCF7, 72 h", "in_short": "as §1"}, "[8]": {"tested_on": "HEK293", "assay": "Cytotoxicity against human HEK293 cells after 24 hrs by MTT assay", "assay_type": "cell-based", "details": "HEK293, 24 h", "in_short": "as §1"}, "[9]": {"organism": "Homo sapiens", "assay": "Induction of microtubule stabilization (unknown origin) at 4 to 20 uM"}, "[10]": {"molecular_target": "T1, Tubulin (Homo sapiens)", "assay": "Induction of tubulin polymerization (unknown origin) at 10 to 40 uM measured every min for 1 hr", "assay_type": "protein-complex assay", "in_short": "as §2"}, "[11]": {"tested_on": "MDA-MB-231", "assay": "Cytotoxicity against human MDA-MB-231 cells after 48 hrs by MTT assay", "assay_type": "functional, cell-based", "details": "MDA-MB-231, 48 h", "in_short": "as §1"}, "[12]": {"tested_on": "MDA-MB-231", "assay": "Cytotoxicity against human MDA-MB-231 cells after 48 to 72 hrs by MTT assay", "assay_type": "functional, cell-based", "in_short": "as §1"}, "[13]": {"tested_on": "MCF7", "assay": "Induction of microtubule polymerization in human MCF7 cells assessed as actin-tubulin cytoskeleton stabilization at 10 uM by confocal microscopy", "assay_type": "cell-based", "in_short": "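MCF-7 cells treated, immunostained for actin and tubulin, and examined by confocal microscopy; paclitaxel-treated cells as positive control.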"}},
  "note": "pIC50: −log10 of the molar value. Active and inactive are the calls of the source. No cut-off for these calls is given here.",
  "data": [
    {"smiles": "COc1ccc(/C=C(\\C(N)=O)c2cc(/C=C/C(N)=O)cc(OC)c2OC)cc1OC", "values": [
      {"measurement": "pIC50", "setting": "[1]", "result": 4.00},
      {"measurement": "pIC50", "setting": "[2]", "result": 4.49}
    ]},
    {"smiles": "CCOC(=O)/C=C/c1ccc(OC)c(/C(=C/c2ccc(OC)cc2)C(=O)OCC)c1", "values": [
      {"measurement": "pIC50", "setting": "[1]", "result": "< 4.00"},
      {"measurement": "pIC50", "setting": "[2]", "result": "< 4.00"}
    ]},
    {"smiles": "COc1ccc(/C=C(\\COC(C)=O)c2cc(/C=C/COC(C)=O)cc(OC)c2OC)cc1OC", "values": [
      {"measurement": "pIC50", "setting": "[1]", "result": "< 4.00"},
      {"measurement": "pIC50", "setting": "[2]", "result": "< 4.00"}
    ]},
    {"smiles": "CCOC(=O)/C=C/c1ccc(O)c(/C(=C/c2ccc(OC(C)=O)cc2)C(=O)OCC)c1", "values": [
      {"measurement": "Activity", "setting": "[3]", "result": "inactive"},
      {"measurement": "pIC50", "setting": "[4]", "result": 5.02},
      {"measurement": "Activity", "setting": "[5]", "result": "Active"},
      {"measurement": "pIC50", "setting": "[1]", "result": 4.18},
      {"measurement": "pIC50", "setting": "[6]", "result": 6.68},
      {"measurement": "pIC50", "setting": "[7]", "result": 6.09},
      {"measurement": "pIC50", "setting": "[8]", "result": 4.70},
      {"measurement": "Activity", "setting": "[9]", "result": "Active"},
      {"measurement": "Activity", "setting": "[10]", "result": "Active"},
      {"measurement": "pIC50", "setting": "[2]", "result": 4.80},
      {"measurement": "pIC50", "setting": "[11]", "result": 5.49},
      {"measurement": "Activity", "setting": "[12]", "result": "Active"}
    ]},
    {"smiles": "COc1cc(/C=C(\\C(N)=O)c2cc(/C=C/C(N)=O)cc(OC)c2O)ccc1O", "values": [
      {"measurement": "pIC50", "setting": "[1]", "result": 4.00},
      {"measurement": "pIC50", "setting": "[2]", "result": 4.10}
    ]},
    {"smiles": "COc1cc([C@@H]2c3cc4c(cc3[C@H](O)[C@H]3COC(=O)[C@H]23)OCO4)cc(OC)c1OC", "note": "[PODOFILOX]", "values": [
      {"measurement": "pIC50", "setting": "[1]", "result": 4.19},
      {"measurement": "pIC50", "setting": "[8]", "result": 4.30},
      {"measurement": "pIC50", "setting": "[2]", "result": 4.45}
    ]},
    {"smiles": "CCOC(=O)/C=C/c1cc(OC)c(O)c(/C(=C/c2ccc(OC(C)=O)c(OC)c2)C(=O)OCC)c1", "values": [
      {"measurement": "pIC50", "setting": "[1]", "result": "< 4.00"},
      {"measurement": "pIC50", "setting": "[2]", "result": "< 4.00"}
    ]},
    {"smiles": "CCOC(=O)C(=C\\c1cc(OC)c(OC(C)=O)c(OC)c1)/C(=C/c1cc(OC)c(OC(C)=O)c(OC)c1)C(=O)OCC", "values": [
      {"measurement": "pIC50", "setting": "[1]", "result": "< 4.00"},
      {"measurement": "pIC50", "setting": "[2]", "result": "< 4.00"}
    ]},
    {"smiles": "CCOC(=O)/C=C/c1cc(OC)c(O)c(/C(=C/c2ccc(O)c(OC)c2)C(=O)OCC)c1", "values": [
      {"measurement": "pIC50", "setting": "[1]", "result": "< 4.00"},
      {"measurement": "pIC50", "setting": "[2]", "result": "< 4.00"}
    ]},
    {"smiles": "CCOC(=O)/C=C/c1cc(OC)c(O)c(OC)c1/C(=C/c1cc(OC)c(O)c(OC)c1)C(=O)OCC", "values": [
      {"measurement": "pIC50", "setting": "[1]", "result": 4.13},
      {"measurement": "pIC50", "setting": "[2]", "result": 4.04}
    ]},
    {"smiles": "CCOC(=O)C(=C\\c1cc(OC)c(O)c(OC)c1)/C(=C/c1cc(OC)c(O)c(OC)c1)C(=O)OCC", "values": [
      {"measurement": "pIC50", "setting": "[1]", "result": "< 4.00"},
      {"measurement": "pIC50", "setting": "[2]", "result": 4.09}
    ]},
    {"smiles": "COc1ccc(/C=C(\\C(=O)O)c2cc(/C=C/C(=O)O)cc(OC)c2OC)cc1OC", "values": [
      {"measurement": "pIC50", "setting": "[2]", "result": 4.07}
    ]},
    {"smiles": "CC/C(=C(\\c1ccccc1)c1ccc(OCCN(C)C)cc1)c1ccccc1", "note": "[TAMOXIFEN]", "values": [
      {"measurement": "pIC50", "setting": "[8]", "result": 4.59}
    ]},
    {"smiles": "CCOC(=O)/C=C/c1cc(OC)c(OC)c(/C(=C/c2ccc(OC)c(OC)c2)C(=O)OCC)c1", "values": [
      {"measurement": "pIC50", "setting": "[1]", "result": "< 4.00"},
      {"measurement": "pIC50", "setting": "[2]", "result": "< 4.00"}
    ]},
    {"smiles": "COc1ccc(/C=C(\\CO)c2cc(/C=C/CO)cc(OC)c2OC)cc1OC", "values": [
      {"measurement": "pIC50", "setting": "[1]", "result": "< 4.00"},
      {"measurement": "pIC50", "setting": "[2]", "result": "< 4.00"}
    ]},
    {"smiles": "CCOC(=O)C(=C\\c1cc(OC)c(OC)c(OC)c1)/C(=C/c1cc(OC)c(OC)c(OC)c1)C(=O)OCC", "values": [
      {"measurement": "pIC50", "setting": "[1]", "result": 4.00},
      {"measurement": "pIC50", "setting": "[2]", "result": "< 4.00"}
    ]},
    {"smiles": "CC(=O)O[C@H]1C(=O)[C@@]2(C)[C@H]([C@H](OC(=O)c3ccccc3)[C@]3(O)C[C@H](OC(=O)[C@H](O)[C@@H](NC(=O)c4ccccc4)c4ccccc4)C(C)=C1C3(C)C)[C@]1(OC(C)=O)CO[C@@H]1C[C@@H]2O", "values": [
      {"measurement": "Activity", "setting": "[3]", "result": "inactive"},
      {"measurement": "Activity", "setting": "[13]", "result": "Active"},
      {"measurement": "Activity", "setting": "[10]", "result": "Active"}
    ]}
  ]
}
